Assay results published in article PMC6177216 (Journal of controlled release : official journal of the …, 2018).
Where two headings read alike, the source gives them in different places.

Assays:
[1] = system: GCS mRNA; assay: GCS mRNA expression by real-time PCR in 4T1.2 cells; format: cell-based, mouse; settings: 48 h; for effect on GCS mRNA expression: various concentrations
[2] = system: MCF-7 human breast cancer cells; assay: MTT cytotoxicity assay in MCF-7 cells; format: cell-based; settings: for inhibition of cell proliferation (in words): MTT
Summary of the method: (§1)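 Cells seeded at 5×10³ (MCF-7) or 3×10³ (PC-3) per well and grown 24 h in DMEM with 10% FBS and 1% streptomycin/penicillin. They were then exposed for 48 h to various concentrations of test compound alone or combined with another anticancer agent. Viability was read by MTT. IC50 came from fitting an inhibitory normalised dose-response model with variable slope.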

[3] = system: 4T1.2 mouse breast cancer cells; assay: MTT cytotoxicity assay in 4T1.2 cells; format: cell-based
[4] = system: GCS mRNA; assay: GCS mRNA expression by real-time PCR in MCF-7 cells; format: cell-based, human; settings: 48 h; for effect on GCS mRNA expression: various concentrations
[5] = system: PC-3 human prostate cancer cells; assay: MTT cytotoxicity assay in PC-3 cells; format: cell-based
Summary of the method: as §1

[6] = Plasma pharmacokinetics of DOX; format: in vivo, tumor-free female CD1 mice; settings: DOX in plasma; i.v. 5 mg/kg DOX; CD1 mice
[7] = In vitro DOX release by dialysis in DPBS; format: physicochemical; settings: DOX 0.5 mg/mL
Summary of the method: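 Dialysis release was run alongside free drug and drug loaded in a pharmacologically inert copolymer micelle as comparators. Cumulative release was followed from 0 to 72 h in triplicate.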

[8] = system: ceramides in MCF-7 cells; assay: Ceramide levels by LC/MS in MCF-7 cells; format: cell-based, human; settings: PPMP 1.7 μM and/or DOX 100 nM, 48 h
Summary of the method: (§2)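 Cells seeded at 2×10⁴ (4T1.2) or 6×10⁴ (MCF-7) per well in DMEM with 10% FBS and 1% penicillin-streptomycin for 24 h. Medium was then replaced with 2% FBS medium containing test compound, free or micellar. After 48 h, cells were washed with ice-cold D-PBS and lysed in 0.2% SDS, with an aliquot kept for protein assay. Lipids were resuspended in ACN/IPA/H₂O (1:1:1) and analysed by HPLC-ESI-MS/MS. Peak areas were quantified against C6-ceramide internal standard and normalised to protein.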

[9] = system: ceramides in 4T1.2 cells; assay: Ceramide levels by LC/MS in 4T1.2 cells; format: cell-based, mouse; settings: PPMP 1.7 μM and/or DOX 100 nM, 48 h
Summary of the method: as §2

CC(=O)O[C@H]1C(=O)[C@@]2(C)[C@H]([C@H](OC(=O)c3ccccc3)[C@]3(O)C[C@H](OC(=O)[C@H](O)[C@@H](NC(=O)c4ccccc4)c4ccccc4)C(C)=C1C3(C)C)[C@]1(OC(C)=O)CO[C@@H]1C[C@@H]2O [PTX, paclitaxel]
effect on GCS mRNA expression [1]: not in 4T1.2 cells
IC50 ([2]; Homo sapiens, MCF7, 48 h, read-out: D502, IC50 of drug 2 in single treatment): 7.14 ± 1.87 µg/mL
IC50 ([3]; Mus musculus, 4T1.2, 48 h, read-out: D502, IC50 of drug 2 in single treatment): 0.108 ± 0.0181 µg/mL
effect on GCS mRNA expression [4]: significant induction
IC50 ([5]; Homo sapiens, PC-3, 48 h, read-out: D502, IC50 of drug 2 in single treatment): 0.0043 ± 0.0002 µg/mL

COc1cccc2c1C(=O)c1c(O)c3c(c(O)c1C2=O)C[C@@](O)(C(=O)CO)C[C@@H]3O[C@H]1C[C@H](N)[C@H](O)[C@H](C)O1 [DOX, Doxorubicin]
AUC0−∞ [6]: 9200 ng·h/mL
CL [6]: 10.87 µL/h
Cmax [6]: 4410 µg/mL
T1/2 [6]: 3.35 h
Vd [6]: 52.49 µL
DOX released ([7]; in 2 h): Forty eight
DOX released ([7]; within 12 h): around 83%
effect on GCS mRNA expression [1]: similarly observed
inhibition of cell proliferation (in words) ([2]; MCF-7, 48 h): concentration-dependent inhibition
effect on amount of C16 ceramide [8]: significantly induced
effect on amount of C16 ceramide [9]: significantly induced
increase of GCS mRNA expression level ([4]; DOX 200 nM): 4.2 fold
effect on GCS mRNA expression [4]: significant increases

CCCCCCCCCCCCCCCC(=O)NC(CN1CCOCC1)C(O)c1ccccc1 (centres unmarked) [PPMP, 1-phenyl-2-palmitoylamino-3-morpholino-1-propanol]
effect on DOX-induced upregulation of GCS mRNA expression ([1]; PPMP 1.7 μM, DOX 100 nM): effective in inhibiting
effect on basal level of GCS mRNA ([1]; PPMP concentration 1.7 μM): significant decreases
IC50 ([2]; Homo sapiens, MCF7, 48 h, read-out: D501, IC50 of PPMP in single treatment): 5.7 ± 0.4 µM
inhibition of cell proliferation (in words) ([2]; MCF-7, 48 h): concentration-dependent inhibition
cytotoxicity / inhibition of proliferation (in words) ([3]; 4T1.2, 48 h, MTT): inhibited the proliferation
IC50 ([3]; Mus musculus, 4T1.2, 48 h, read-out: D501, IC50 of PPMP in single treatment): 2.2 ± 0.1 µM
effect on amount of C16 ceramide [8]: modest increase
effect on amount of C16 ceramide [9]: modest increase
effect on DOX-induced upregulation of GCS mRNA expression ([4]; PPMP 1.7 μM, DOX 100 nM): effective in inhibiting
effect on basal level of GCS mRNA ([4]; PPMP concentration 1.7 μM): significant decreases
IC50 ([5]; Homo sapiens, PC-3, 48 h, read-out: D501, IC50 of PPMP in single treatment): 3.4 ± 0.1 µM

CCCCCCCCCCCCC/C=C/[C@@H](O)[C@H](CO)NC(=O)CCCCC [C6-ceramide]
effect on GCS mRNA expression [1]: similarly observed
IC50 ([2]; read-out: D502, IC50 of drug 2 in single treatment, MCF-7, 48 h): 6.2 ± 0.2 µM
IC50 ([3]; read-out: D502, IC50 of drug 2 in single treatment, 4T1.2, 48 h): 2.8 ± 0.2 µM
increase of GCS mRNA expression level ([4]; C6-ceramide 2 μM): 6.5 fold
effect on GCS mRNA expression [4]: significant increases
IC50 ([5]; read-out: D502, IC50 of drug 2 in single treatment, PC-3, 48 h): 1.6 ± 0.1 µM
